Consider four compounds from PMC6007853 (Biochemistry, 2018).

Broadly, the IC50 is the concentration needed to halve the response being measured.

For one test, the target named is Kv1.4 (Homo sapiens, UniProt P22459). The class given is cell-based. Particulars: for τact / τinact: voltage step from −100 mV to 0 mV, double exponential fit; for Kv1.4 / Kv channel inhibition (in words): highest concentrations tested. A digest of the protocol: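 Kv1.4 expressed under tetracycline induction in a CHO-K1 line and recorded by automated whole-cell voltage clamp. Voltage steps went from −100 mV to 0 mV. A double exponential was fitted to current rise and decay to obtain τact and τinact. Kd values were fitted from these, n = 9, SEM. IC50 came from the best fit of peak-current inhibition ± standard deviation of the parameter fit.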

The test system of test [1] is Gramicidin A (gA) channel. The test is described as follows: Gramicidin A based fluorescence quench assay. Particulars: highest concentration tested. Format: biochemical. In short, it runs like this: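 ANTS was loaded into large unilamellar vesicles containing gramicidin A, and Tl+ was added to the suspension. Intravesicular ANTS quenching was followed over time, with nine individual repeats per trace. The initial quench rate gave the Tl+ influx rate. gA2 is the compound concentration that doubles that rate. Where gA2 was not obtained, the highest concentration tested is given.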

Entries after “also recorded” stand apart in the source; their conditions may differ. Read-outs that look alike come from different tables or passages of the source.

Sequence of Kv1.4 (P22459 whole entry): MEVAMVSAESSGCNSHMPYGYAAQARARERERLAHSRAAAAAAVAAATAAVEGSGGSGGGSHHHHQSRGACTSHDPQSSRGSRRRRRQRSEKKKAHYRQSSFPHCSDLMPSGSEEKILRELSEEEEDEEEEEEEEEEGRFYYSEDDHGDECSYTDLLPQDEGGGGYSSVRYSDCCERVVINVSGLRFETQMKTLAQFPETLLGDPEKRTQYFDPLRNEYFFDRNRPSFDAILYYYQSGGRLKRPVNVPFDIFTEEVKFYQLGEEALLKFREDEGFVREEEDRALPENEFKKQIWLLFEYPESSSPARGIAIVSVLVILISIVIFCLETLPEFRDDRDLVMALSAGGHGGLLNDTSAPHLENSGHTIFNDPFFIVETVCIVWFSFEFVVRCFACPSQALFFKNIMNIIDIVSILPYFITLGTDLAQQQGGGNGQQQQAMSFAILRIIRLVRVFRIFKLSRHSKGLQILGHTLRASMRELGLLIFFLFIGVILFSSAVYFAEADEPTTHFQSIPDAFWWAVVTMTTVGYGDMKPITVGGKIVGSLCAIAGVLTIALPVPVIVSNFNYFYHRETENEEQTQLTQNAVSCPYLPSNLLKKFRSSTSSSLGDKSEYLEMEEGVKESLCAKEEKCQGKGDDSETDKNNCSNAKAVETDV

For the compound `NCCc1c(SSc2[nH]c3cc(Br)ccc3c2CCN)[nH]c2cc(Br)ccc12` [1a, 6-bromo-2-mercaptotryptamine dimer], the τact on Kv1.4 (1.5 μM BrMT) is listed as 2.54 ± 0.02; at Kv1.4 (3 μM BrMT) it was 3.17 ± 0.03; on Kv1.4 (6 μM BrMT) it was 4.2 ± 0.4. Further, the τinact is recorded as 136.6 ± 0.6 at Kv1.4 (1.5 μM BrMT), 181 ± 2 on Kv1.4 (3 μM BrMT) and 300 ± 20 on Kv1.4 (6 μM BrMT). For the same compound, at Kv1.4, the “Kv1.4 / Kv channel inhibition (in words)” value is recorded as “strongly inhibit”.
Regarding `Cc1ccc2c(CCN)c(SSc3[nH]c4cc(C)ccc4c3CCN)[nH]c2c1` [compound 7], the “Kv1.4 / Kv channel inhibition (in words)” value on Kv1.4 was “strongly inhibit”.
With `NCCc1c(SSc2[nH]c3ccc(Br)cc3c2CCN)[nH]c2ccc(Br)cc12` [compound 8], in test [1], the “gA assay activity / bilayer perturbation (in words)” value was “complete inactivity; also recorded: does not perturb bilayers”. Also, the “Kv1.4 / Kv channel inhibition (in words)” value at Kv1.4 is listed as “strongly inhibit”.
In the case of `NCCc1c(COCc2[nH]c3cc(Br)ccc3c2CCN)[nH]c2cc(Br)ccc12` [compound 14], the “Kv1.4 / Kv channel inhibition (in words)” value on Kv1.4 is listed as “strongly inhibit”. The IC50 on Kv1.4 (read-out: IC50 (potency against Kv1.4)) was 2700 nM.
